According to ChEMBL document CHEMBL1124002, “Antiallergy agents. 1. Substituted 1,8-naphthyridin-2(1H)-ones as inhibitors of SRS-A release” (J Med Chem, 1988):
Active and inactive are the calls of the source. The calls are words filed in the database; no cut-off is given here.

How the values were obtained:
[1] = test system: Cavia porcellus; assay: Percent inhibition of bronchospasm in vivo at a dose of 12.5 mg/kg in guinea pig; format: functional; conditions: Bronchiole
In short: (§1)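 Guinea pigs were sensitized with ovalbumin and used 3-4 weeks later. They were fasted and anesthetized with dialurethane ip. Compounds were given orally 2 h before challenge. Propranolol 1 mg/kg, indomethacin 5 mg/kg and mepyramine 2 mg/kg were given iv 15 min before a 0.5 min aerosol of 0.5% ovalbumin through the tracheal cannula. The rise in inflation pressure measured bronchoconstriction. Results are % inhibition, 4-5 animals per group.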

[2] = species: Cavia porcellus; assay: Percent inhibition of SRS-A release in vitro at a dose of 10 uM in guinea pig; format: functional
In short: (§2)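 Male Hartley guinea pigs were sensitized with ovalbumin (5 mg ip + 5 mg sc on day 1, 5 mg ip on day 4). About 400 mg chopped lung was preincubated with compound for 12 min at 37 °C in Tyrode's with 10 mM cysteine, then challenged with 20 μg/mL ovalbumin (final) for 0.25 h. SRS-A in ethanol-extracted supernatant was bioassayed on mepyramine-treated ileum against a rat SRS-A standard. Results are % inhibition versus vehicle, from 3-4 lungs.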

[3] = test system: Cavia porcellus; assay: Percent inhibition of bronchospasm, when administered orally at a dose of 53 mg/kg in guinea pig; format: functional; conditions: Bronchiole, route oral
In short: (§3)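 Male Hartley guinea pigs were sensitized with ovalbumin (5 mg ip plus 5 mg sc on day 1, 5 mg ip on day 4) and used 3-4 weeks later, fasted overnight and given dialurethane ip. They were dosed orally 2 h before challenge and given iv propranolol 1 mg/kg, indomethacin 5 mg/kg and mepyramine 2 mg/kg. Fifteen minutes later, 0.5% ovalbumin aerosol was delivered for 0.5 min via tracheal cannula. Read-out was increased inflation pressure, as mean % inhibition from 4-5 animals.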

[4] = test system: Cavia porcellus; assay: Percent inhibition of bronchospasm, when administered orally at a dose of 160 mg/kg to guinea pig; format: functional; conditions: Bronchiole, route oral; in short: as §3
[5] = test system: Cavia porcellus; assay: Percent inhibition of bronchospasm, when administered orally at a dose of 18 mg/kg in guinea pig; format: functional; conditions: Bronchiole, route oral; in short: as §3
[6] = test system: Cavia porcellus; assay: Effective oral dose required to inhibit bronchospasm in guinea pig; format: functional; conditions: Bronchiole; in short: as §1
[7] = species: Cavia porcellus; assay: Inhibitory activity against SRS-A release in guinea pig; 0.01-19 uM; format: functional; in short: as §2
[8] = test system: Cavia porcellus; assay: Percent inhibition of bronchospasm in vivo at oral dose of 25 mg/kg in guinea pig
[9] = species: Cavia porcellus; assay: Percent inhibition of SRS-A release in vitro at a dose of 3 uM in guinea pig; format: functional; in short: as §2
[10] = test system: Cavia porcellus; assay: Percent inhibition of bronchospasm when administered at a dose of 5 mg/kg in guinea pig; format: functional; conditions: Bronchiole
In short: (§4)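 Ovalbumin-sensitized, anesthetized guinea pigs received iv propranolol 1 mg/kg, indomethacin 5 mg/kg and mepyramine 2 mg/kg, then a 0.5 min aerosol challenge with 0.5% ovalbumin 15 min later. The agent was given intravenously. The rise in inflation pressure was scored as % inhibition of bronchospasm.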

[11] = test system: Cavia porcellus; assay: Percent inhibition of bronchospasm when administered at a dose of 2.5 mg/kg in guinea pig; format: functional; conditions: Bronchiole; in short: as §4
[12] = test system: Cavia porcellus; assay: Percent inhibition of bronchospasm when administered at a dose of 1 mg/kg in guinea pig; format: functional; conditions: Bronchiole; in short: as §4
[13] = species: Cavia porcellus; assay: Production of LTD4 in guinea pig lung; format: functional
In short: (§5)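 Lung fragments pooled from four sensitized guinea pigs were challenged in 0.4 g aliquots with antigen, with 10 μM test agent or DMSO vehicle added 12 min before challenge. Tyrode's held 10 mM cysteine and 10 μM indomethacin. Ethanol extracts were pooled, solvent-partitioned and run on reverse-phase HPLC with UV 280 nm. LTD4 was quantified against an LTC4 standard curve (10-200 pmol) as pmol/g.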

[14] = species: Cavia porcellus; assay: Inhibitory activity against SRS-A release in guinea pig; 0.7-2 uM; format: functional; in short: as §2
[15] = species: Rattus norvegicus; assay: Compound was tested in vitro in rat polymorphonuclear leucocyte for the inhibition of production of leukotriene products at 50 uM concentration; No inhibition; format: functional
[16] = species: Mus musculus; assay: Compound was tested in vitro in cloned murine mast cell (MC-9) for the inhibition of production of leukotriene products at 50 uM concentration; No inhibition; format: functional
[17] = species: Cavia porcellus; assay: Compound was tested for th inhibition of LTD4 production in guinea pig lung; format: functional; in short: as §5
[18] = species: Cavia porcellus; assay: Production of SRS-A in guinea pig lung; format: functional
In short: (§6)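 Antigen-challenged lung fragments from sensitized guinea pigs were treated with 10 μM test agent or DMSO vehicle 12 min before challenge. Tyrode's contained 10 mM cysteine and 10 μM indomethacin. SRS-A in ethanol extracts was bioassayed on guinea pig ileum and given as units/g, mean ± SEM of 4 lungs. A paired t test compared treatment with vehicle.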

[19] = species: Cavia porcellus; assay: Compound was tested for th inhibition of SRS-A production in guinea pig lung; format: functional; in short: as §6
[20] = test system: Cavia porcellus; assay: Effective oral dose required to inhibit bronchospasm in guinea pig; 1.3-7.6 mg/kg; format: functional; conditions: Bronchiole; in short: as §1
[21] = test system: Cavia porcellus; assay: Percent inhibition of bronchospasm in vivo at a dose of 25 mg/kg in guinea pig; format: functional; conditions: Bronchiole; in short: as §1
[22] = test system: Cavia porcellus; assay: Percent inhibition of bronchospasm in vivo for a dose of 5 mg/kg in guinea pig; format: functional; conditions: Bronchiole, read-out: Inhibition; in short: as §4
[23] = test system: Cavia porcellus; assay: Percent inhibition of bronchospasm administered intravenously at a dose of 5 mg/kg in guinea pig; format: functional; conditions: Bronchiole, route intravenous; in short: as §4
[24] = test system: Cavia porcellus; assay: Effective oral dose required to inhibit bronchospasm in guinea pig; 0.9-12.8 mg/kg; format: functional; conditions: Bronchiole; in short: as §1
[25] = species: Cavia porcellus; assay: Inhibitory activity against SRS-A release in guinea pig; 0.05-14 uM; format: functional; in short: as §2
[26] = species: Cavia porcellus; assay: Inhibitory activity against sulfidopeptide leukotriene release in guinea pig; format: functional

Question: What does the source list for C=CCc1c(OC(C)=O)c2cccnc2n(-c2cccc(OC)c2)c1=O?
Answer: inhibition in vivo at 12.5 mg/kg [1]: 32%; inhibition at 10 µM [2]: 84%

Question: What does the source list for CCCCc1c(OC(C)=O)c2cccnc2n(-c2ccc(F)cc2)c1=O?
Answer: inhibition in vivo at 12.5 mg/kg [1]: 34%; inhibition at 10 µM [2]: 77%

Question: C#CCOc1c(CC#C)c(=O)n(-c2ccccc2)c2ncccc12 was tested. Which inhibition in vivo at 12.5 mg/kg [1] did it give?
Answer: 0%

Question: What about the inhibition at 10 µM [2] of the same compound?
Answer: 62%

Question: With Cn1c(=O)c2[nH]cnc2n(C)c1=O [AMINOPHYLLINE] as the compound, how does the inhibition in vivo at 53 mg/kg [3] read?
Answer: 55%

Question: What about the inhibition in vivo at 160 mg/kg [4] of the same compound?
Answer: 81%

Question: What about the inhibition in vivo at 18 mg/kg [5] of the same compound?
Answer: 21%

Question: With CCCCc1c(O)c2cccnc2n(-c2ccc(F)cc2)c1=O as the compound, how does the inhibition in vivo at 12.5 mg/kg [1] read?
Answer: 0%

Question: What about the inhibition at 10 µM [2] of the same compound?
Answer: 95%

Question: CCCCc1c([O-])c2cccnc2n(-c2ccccc2)c1=O.[Na+] was tested. Which inhibition in vivo at 12.5 mg/kg [1] did it give?
Answer: 68%

Question: And the ED50 [6]?
Answer: 14 mg/kg

Question: What about the IC50 [7] of the same compound?
Answer: 240 nM

Question: What about the inhibition at 10 µM [2] of the same compound?
Answer: 56%

Question: Which results are given for C=CCc1c(O)c2cccnc2n(-c2ccccc2)c1=O?
Answer: Inhibition [8]: 85%; inhibition at 10 µM [2]: 81%

Question: With C=CCc1c(OC(C)=O)c2cccnc2n(-c2ccc(OCc3ccccc3)cc2)c1=O as the compound, how does the inhibition at 3 µM [9] read?
Answer: 23%

Question: Which inhibition in vivo at 12.5 mg/kg [1] does the source give for O=c1c(CCc2ccccn2)c(O)c2cccnc2n1-c1ccccc1 here?
Answer: 5%

Question: And the inhibition at 10 µM [2]?
Answer: 58%

Question: How did the inhibition in vivo at 5 mg/kg [10] turn out when CCCc1c(OCC(O)COc2ccc3c(=O)cc(C(=O)O)oc3c2CCC)ccc(C(C)=O)c1O (stereo not drawn) [FPL-55712] was run?
Answer: 68%

Question: And the inhibition in vivo at 2.5 mg/kg [11]?
Answer: 57%

Question: And the inhibition in vivo at 1 mg/kg [12]?
Answer: 32%

Question: What does the source list for C=CCc1c(OC(C)=O)c2cccnc2n(-c2ccccc2)c1=O?
Answer: LTD4 production at 10 µM [13]: 25 pmol/g; inhibition in vivo at 12.5 mg/kg [1]: 84%; IC50 [14]: 1100 nM; Activity [15]: inactive; Activity [16]: inactive; Inhibition [17]: 70%; SRS-A release at 10 µM [18]: 9.3 units/g; Inhibition [19]: 69%; inhibition at 10 µM [2]: 73%; ED50 [20]: 2.9 mg/kg

Question: How did the inhibition in vivo at 12.5 mg/kg [1] turn out when CCCCc1c(OCCN(C)C)c2cccnc2n(-c2ccccc2)c1=O was run?
Answer: 13%

Question: And the inhibition in vivo at 25 mg/kg [21]?
Answer: 84%

Question: And the inhibition at 10 µM [2]?
Answer: 0%

Question: How did the inhibition in vivo at 5 mg/kg [22] turn out when CCCc1c2c(c(O)c3c(=O)cc(C(=O)O)oc13)CCCC2 [PROXICROMIL] was run?
Answer: 0%

Question: And the inhibition in vivo at 5 mg/kg [23]?
Answer: 0%

Question: What does the source list for CCCCc1c(O)c2cccnc2n(-c2ccc3c(c2)CCC3)c1=O?
Answer: inhibition in vivo at 25 mg/kg [21]: 1%; inhibition at 10 µM [2]: 55%

Question: For C=CCc1c(O)c2cccnc2n(-c2ccccc2OC)c1=O, which ED50 [24] is on record?
Answer: 3.7 mg/kg

Question: What about the IC50 [25] of the same compound?
Answer: 980 nM

Question: And the inhibition in vivo at 25 mg/kg [21]?
Answer: 90%

Question: What about the inhibition at 10 µM [2] of the same compound?
Answer: 69%

Question: With CCCCc1c(O)c2cccnc2n(-c2ccc(O)c(C(=O)OCC)c2)c1=O as the compound, how does the inhibition in vivo at 12.5 mg/kg [1] read?
Answer: 0%

Question: And the inhibition at 10 µM [2]?
Answer: 65%

Question: What does the source list for CCCCCc1c(O)c2cccnc2n(-c2ccccc2)c1=O?
Answer: inhibition in vivo at 25 mg/kg [21]: 42%; inhibition at 10 µM [2]: 49%

Question: Which results are given for O=c1c(-c2ccccn2)c(O)c2cccnc2n1-c1ccccc1?
Answer: inhibition in vivo at 12.5 mg/kg [1]: 42%; inhibition at 10 µM [2]: 84%

Question: How did the IC50 [26] turn out when C=CCc1c(OC(C)=O)c2cccnc2n(-c2cccc(Cl)c2)c1=O was run?
Answer: ~1000 nM

Question: And the ED50 [6]?
Answer: 0.4 mg/kg

Question: What about the inhibition at 10 µM [2] of the same compound?
Answer: 60%

Question: For O=c1c(C2CCCCC2)c(O)c2cccnc2n1-c1ccccc1, which inhibition in vivo at 25 mg/kg [21] is on record?
Answer: 45%

Question: What about the inhibition at 10 µM [2] of the same compound?
Answer: 66%

Question: How did the inhibition in vivo at 12.5 mg/kg [1] turn out when CCc1c(O)c2cccnc2n(-c2ccccc2)c1=O was run?
Answer: 44%

Question: And the inhibition at 10 µM [2]?
Answer: 74%

Question: What does the source list for CCCCCCn1c(=O)c(CCCC)c(O)c2cccnc21?
Answer: inhibition in vivo at 25 mg/kg [21]: 15%; inhibition at 10 µM [2]: 63%

Question: What does the source list for CC(C)=CCc1c(O)c2nccnc2n(-c2ccccc2)c1=O?
Answer: inhibition in vivo at 25 mg/kg [21]: 10%; inhibition at 10 µM [2]: 69%

Question: What does the source list for CCCCc1c(OCCCN(C)C)c2cccnc2n(-c2ccccc2)c1=O?
Answer: inhibition in vivo at 25 mg/kg [21]: 13%; inhibition at 10 µM [2]: 0%
